# ARNT-TACC3 inh – disrupts binding between human ARNT and TACC3 | actives 0.66% (n = 390,000) | inhibition, % at 9.99 µM | AID 623870 | Q9Y6A5 | AlphaScreen His-ARNT PAS-B/GST-TACC3 binding, luminescence; TACC3 fragment carries E629A point mutation;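 active means mean inhibition of replicates at least 50% and at least half of replicates each reaching 50%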;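 further: 0% = complete ARNT plus TACC3 wells and 100% = ARNT alone without TACC3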
# Tn7 DDE FP – disrupts Tn7 cyclic peptide binding to fibrin D-Dimer-E complex. P02675. FP displacement of FITC-Tn7 peptide from fibrin DD(E); 0% = median of compound wells per plate. inhibition, % at 8.3 µM. actives 0.13% (n = 370,000);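 active means inhibition above the mean of compounds falling within the control limits plus 3 SD of them, cut at about 14% in these data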;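 further: 0% = plate median of compound wells and 100% = 10 µM Aha-Tn7 peptide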
#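 assay system = human clot-derived fibrin DD(E) complex | quantity = Fibrin-DD(E) at 2 µM final | timing = 10 min preincubation, 3 h with tracer, room temperature | signal = fluorescence polarization | measure = percent inhibition | benchmarks = high control wells with 10 µM unlabelled Aha-Tn7 peptide (full inhibition) | replicates = singlicate testing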
# CAL PDZ FP-1 – blocks peptide binding to human CAL PDZ domain. Q9HD26. purified CAL PDZ, TMR-peptide fluorescence polarization, 1 h. inhibition, % at 20 µM. actives 0.02% (n = 330,000);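 active means highest replicate inhibition of at least 40%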;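 further: plate controls were DMSO neutral control wells for no effect and unlabeled competitor peptide control wells for full effect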
#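 Material: tagged CAL PDZ domain; buffer or medium: 25 mM sodium phosphate pH 7.4, 150 mM NaCl, TCEP, IgG, Thesit; compound dosing: single point, 20 µM; schedule: 1 h incubation at room temperature before polarization reading; measured by: FP readout, S and P plane fluorescence; read-out basis: percent inhibition from loss of millipolarization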
# GRK2 inh – blocks RNA aptamer binding to human GRK2. bead flow cytometry, FAM-aptamer displacement from GRK2. actives 0.59% (n = 330,000). inhibition of aptamer binding, % at 10 µM;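 active means inhibition of aptamer binding above 40%, roughly 3 SD of noise, on plates passing a quality check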;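 further: median bead fluorescence of bound FAM aptamer so fluorescent compounds give negative values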
# Target sequence (P25098 whole entry, looked up): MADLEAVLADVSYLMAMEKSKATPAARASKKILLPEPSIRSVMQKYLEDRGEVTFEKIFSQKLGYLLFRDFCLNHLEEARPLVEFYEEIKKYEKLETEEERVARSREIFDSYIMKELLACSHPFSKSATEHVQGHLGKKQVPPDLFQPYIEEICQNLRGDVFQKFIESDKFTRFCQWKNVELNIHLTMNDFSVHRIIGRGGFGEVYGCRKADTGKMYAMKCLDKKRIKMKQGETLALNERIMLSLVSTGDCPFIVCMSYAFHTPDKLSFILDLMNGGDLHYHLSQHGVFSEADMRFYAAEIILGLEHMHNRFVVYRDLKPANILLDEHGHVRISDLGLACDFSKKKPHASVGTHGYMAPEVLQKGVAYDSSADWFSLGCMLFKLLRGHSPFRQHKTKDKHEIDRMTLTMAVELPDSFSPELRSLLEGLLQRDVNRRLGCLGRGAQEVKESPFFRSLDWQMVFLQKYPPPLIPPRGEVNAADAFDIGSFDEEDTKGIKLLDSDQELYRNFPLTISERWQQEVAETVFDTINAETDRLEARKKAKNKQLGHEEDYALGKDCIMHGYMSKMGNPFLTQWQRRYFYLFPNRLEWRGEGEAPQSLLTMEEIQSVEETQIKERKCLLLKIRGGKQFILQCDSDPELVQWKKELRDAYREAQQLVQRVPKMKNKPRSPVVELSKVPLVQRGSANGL
# DDE Tn6 FP inh – DD(E)-Tn6 binding inhibition, primary FP screen; inhibition, % at 8.3 µM; P02675; Fibrin DD(E) TRITC-Tn6 fluorescence polarization displacement; AID 720509; actives 0.21% (n = 370,000);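 active means inhibition above a per-campaign cutoff: mean of compounds within control limits plus 3 SD, cut at about 15% in these data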;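 further: 0% = median of all compound wells on the plate and 100% = blocking peptide control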
# CAL PDZ FP-2 – CAL PDZ (human) peptide binding inhibition | Q9HD26 | purified CAL PDZ, TMR-peptide fluorescence polarization, 1 h | inhibition, % at 24.9 µM | actives 0.92% (n = 300,000);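 active means mean inhibition of at least 30% with at least half of replicates also reaching 30%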;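 further: 0% = DMSO neutral control and 100% = excess unlabeled competitor peptide PRC23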
# ARNT Alpha ctr-1 – AlphaScreen artifact in ARNT/TACC3 counter-screen; actives 50% (n = 1,200); shares compounds with ARNT-TACC3 inh; AC50, µM (top dose mostly 68 µM), inactives show top-dose activity change, negative = signal decrease; His-ARNT PASB-GST AlphaScreen artifact counter-screen, luminescence;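 active means every separate test run was called active for a drop in luminescence, with AC50 within twice the top valid dose, actives reach about 71 µM in these data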
# ARNT Alpha ctr-2 – counter-screen for ARNT-TACC3 inhibitors: AlphaScreen artifacts | AC50, µM | shares compounds with ARNT-TACC3 inh | actives 70% (n = 45) | AID 720564 | Dual-tagged His-ARNT PASB-GST AlphaScreen artifact counter-screen;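 active means luminescence drop, with half-maximal potency fitted within twice the sample's top valid dose, cut at about 70 µM in these data; inactive means the rest, including signal moving the wrong way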
# Tn7 DDE conf – DD(E)-Tn7 binding inhibition, FP confirmation; inhibition, % at 8.3 µM; FP displacement of TRITC-Tn7 peptide from DD(E); 0% set at plate's compound-well median; shares compounds with Tn7 DDE FP; actives 5% (n = 460); AID 720628;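 active means inhibition above the campaign cutoff, the mean of compounds within control limits plus 3 SD, cut at about 14% in these data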;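 further: 100% = median FP of high control wells holding Aha-Tn7 inhibitor peptide; displacers lower polarization since freed probe rises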
# DDE Tn7 FP ctr – counter-screen hit for Tn7 peptide-fibrin DD(E) binding disruption; inhibition, % at 8.3 µM; actives 3% (n = 460); shares compounds with Tn7 DDE FP; TRITC-Tn7 probe displacement, fluorescence polarization;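 active means inhibition above the cutoff, the mean of compounds lying between the control bounds plus 3 SD of those compounds, cut at about 17% in these data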;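 further: 0% = median of compound sample wells and 100% = excess unlabeled Aha-Tn7 peptide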
# Numbers without * were called inactive; · = not tested or not shown. A selection: hits, their analogues and other compounds. The true share with any hit is near 1.8%.
SMILES,ARNT-TACC3 inh,Tn7 DDE FP,CAL PDZ FP-1,GRK2 inh,DDE Tn6 FP inh,CAL PDZ FP-2,others
O=C(c1ccc(-n2cccc2)cc1)N1CCOCC1,·,9,-3,0,-5,-4,
C/C=C/c1cnc2c(c1)C(=O)N([C@@H](C)CO)C[C@H](C)[C@@H](CN(C)C(=O)Cc1ccccc1)O2,-7,·,·,·,·,·,
COc1ccccc1OCC(=O)N1CCN(c2ccccc2OC)CC1,6,19*,-2,0,-6,-1,Tn7 DDE conf=-3;DDE Tn7 FP ctr=-7
O=C1C=C(NNC(=O)c2ccncc2)CC(c2ccccc2)C1 (stereo not drawn),-3,29*,0,2,5,1,Tn7 DDE conf=-7;DDE Tn7 FP ctr=-15
COc1ccc2c(Cl)c(C(=O)N/N=C3\CCCC(=O)C3)sc2c1,-60,32*,0,0,1,4,Tn7 DDE conf=-7;DDE Tn7 FP ctr=-10
COC(=O)CCC(=O)N1CCCC(N2CCN(c3cccc(C(F)(F)F)c3)CC2)C1 (stereo not drawn),4,2,0,6,5,-4,
O=C(N/N=C/c1cc([N+](=O)[O-])ccc1O)C1C2CCCCC21 (stereo not drawn),·,·,·,8,·,·,
CCc1cc2c(=O)[nH]c(-c3ccccn3)nc2s1,76*,1,-2,6,5,-1,ARNT Alpha ctr-1=51µM*;ARNT Alpha ctr-2=17*
Cc1ccc(-c2nn(C)c(=O)c3ccccc23)cc1CNS(C)(=O)=O,·,3,-2,2,2,-3,
Cc1ccc(S(=O)(=O)N[C@@H]2CC[C@H](CC(=O)NC3CCCCC3)O[C@@H]2CO)cc1,-3,·,·,·,·,·,
C#CCNc1ccc([N+](=O)[O-])cc1,-4,19*,0,0,-1,-5,Tn7 DDE conf=14;DDE Tn7 FP ctr=2
Cc1coc2c(C)c3oc(=O)c(CCC(=O)N[C@@H](C)C(=O)N[C@@H](Cc4ccccc4)C(=O)O)c(C)c3cc12,74*,3,-2,0,6,1,ARNT Alpha ctr-1=-36%
CCCc1cc(=O)n2nc(N3CCC(C(=O)Nc4cccc(C(C)=O)c4)CC3)sc2n1,21,-2,1,2,-8,·,
O=C(Oc1c(CN2CCOCC2)cc(Cl)c2cccnc12)c1ccccc1Br,63*,5,0,1,-5,4,ARNT Alpha ctr-1=33µM*
O=C(CSc1ccc2nnc(-c3ccccn3)n2n1)Nc1cccc(F)c1,40,-3,0,0,5,-2,
Cc1ccc(NC(=S)N(CCCN2CCCC2)Cc2cccn2Cc2ccc(Cl)cc2)cc1Cl,-4,6,-3,0,1,-7,
O=c1cc(C(F)(F)F)nc(-n2[nH]c3c(c2=O)CCCC3)[nH]1,56*,-4,·,1,8,-1,ARNT Alpha ctr-1=-23%
COC(=O)C1CN(C2CCCC2)CCS(=O)(=O)N1Cc1ccccc1 (stereo not drawn),·,16*,·,·,0,·,Tn7 DDE conf=-2;DDE Tn7 FP ctr=-5
Cc1ccc(NC(=O)c2ccc(Cl)c(S(=O)(=O)Nc3c(C)n(C)n(-c4ccccc4)c3=O)c2)cc1Cl,0,0,-3,·,-1,-3,
O=C(Nc1nnc(C2=COCCO2)o1)c1ccc(S(=O)(=O)N2CCCCC2)cc1,36,-4,-1,1,3,3,ARNT Alpha ctr-2=>136
COC(=O)[C@]12C[C@H](CC(=O)N3CCC(c4ccccc4)CC3)C(=O)N(CCc3ccc(OC)c(OC)c3)C1=C[C@H](C(C)(C)C)O[C@@H]2C,·,1,·,·,-7,·,
OCC1CCN(c2nc(-c3ccccn3)nnc2-c2ccccc2)CC1,·,·,·,·,·,·,ARNT Alpha ctr-1=2.8µM*
CCN1CCN(c2nc3ccccc3nc2C(C#N)S(=O)(=O)c2ccc(C)cc2)CC1 (stereo not drawn),-2,-1,0,3,-1,-1,
CCN(CC)S(=O)(=O)c1cccc(C(=O)N/N=C/c2ccc(O)c(O)c2O)c1,59*,-2,-6,1,-4,-3,ARNT Alpha ctr-1=19µM*
CN(C)S(=O)(=O)c1ccc(C(=O)NCC(=O)N/N=C/c2cccs2)cc1,1,15*,-2,0,9,-1,Tn7 DDE conf=-2;DDE Tn7 FP ctr=-3
SMILES,ARNT-TACC3 inh,Tn7 DDE FP,CAL PDZ FP-1,GRK2 inh,DDE Tn6 FP inh,CAL PDZ FP-2,others
COc1ccc(NC(=O)N(C)C[C@@H]2OCCCC[C@H](C)Oc3ccc(NS(=O)(=O)c4ccc(OC)cc4)cc3C(=O)N([C@H](C)CO)C[C@@H]2C)cc1,34,·,·,·,·,·,
CC1CCN(S(=O)(=O)c2ccc(C(=O)Nc3nnc(-c4ccno4)o3)cc2)CC1,·,·,·,·,·,·,ARNT Alpha ctr-2=>136
O=C(N/N=C/c1cc(Cl)ccc1O)c1cccnc1,58*,-1,-2,0,4,-4,ARNT Alpha ctr-1=60µM*
Cc1[nH]n2c(=O)c3c(nc2c1-c1ccccc1)CCC3,59*,6,-2,1,6,·,ARNT Alpha ctr-1=-1%
O=C(Nc1cccc(Cl)c1)N1CCCC1,-4,14*,-2,3,6,-5,Tn7 DDE conf=0;DDE Tn7 FP ctr=-2
C[C@@H]1CCCCO[C@@H](CN(C)C(=O)Nc2ccccc2)[C@@H](C)CN([C@@H](C)CO)C(=O)c2cc(NC(=O)Nc3ccc4c(c3)OCO4)ccc2O1,2,·,·,·,·,·,
NC(=O)CC(NC(=O)Cc1ccc(Cl)cc1)c1ccc(NC2CCCC2)c([N+](=O)[O-])c1 (stereo not drawn),-5,14*,0,0,-4,-1,Tn7 DDE conf=7;DDE Tn7 FP ctr=5
O=C(N/N=C/C=C/c1ccco1)c1cnccn1,62*,0,-1,2,4,·,ARNT Alpha ctr-1=-9%
CCOP(=O)(c1ccccc1)C(O)c1ccc([N+](=O)[O-])cc1 (stereo not drawn),-1,16*,-1,5,4,·,Tn7 DDE conf=0;DDE Tn7 FP ctr=-5
O=C(Nc1ccccc1)c1cc(C2CCCCN2S(=O)(=O)Cc2cccc(C(F)(F)F)c2)on1 (stereo not drawn),·,-5,·,·,-8,·,
Cc1n[nH]c(=O)nc1NCc1ccco1,-2,-4,0,4,-6,0,
Cc1ccc(S(=O)(=O)N(C)C[C@H]2Oc3ccc(NS(=O)(=O)c4ccc(F)cc4)cc3C(=O)N([C@@H](C)CO)C[C@@H]2C)cc1,8,·,·,·,·,·,
O=S(=O)(NCC[C@H]1CC[C@H](NS(=O)(=O)c2ccccc2Cl)[C@@H](CO)O1)c1ccc(F)cc1,0,·,·,·,·,·,

# Screens deposited in PubChem BioAssay by several laboratories.
